Measurements as given in ChEMBL document CHEMBL1152508, “Interaction of drug based binuclear mixed-ligand complexes with DNA” (2009).

Legend:
Format in all cases: functional
[1] = tested on: Pseudomonas aeruginosa; test: Antibacterial activity against Pseudomonas aeruginosa after 24 hrs by twofold serial dilution method
In short: (§1)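 Bacteria activated by inoculation into luria broth for 24 h at 30 °C. Compounds dissolved in DMSO, then diluted in luria broth as twofold serial concentrations. Test cultures incubated 24 h at 37 °C. MIC taken as the lowest concentration giving complete inhibition of growth.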

[2] = tested on: Escherichia coli; test: Antibacterial activity against Escherichia coli after 24 hrs by twofold serial dilution method; in short: as §1
[3] = tested on: Staphylococcus aureus; test: Antibacterial activity against Staphylococcus aureus after 24 hrs by twofold serial dilution method; in short: as §1
[4] = tested on: Bacillus subtilis; test: Antibacterial activity against Bacillus subtilis after 24 hrs by twofold serial dilution method; in short: as §1
[5] = tested on: Serratia marcescens; test: Antibacterial activity against Serratia marcescens after 24 hrs by twofold serial dilution method; in short: as §1

SMILES	Activity [1] [µM]	Activity [2] [µM]	Activity [3] [µM]	Activity [4] [µM]	Activity [5] [µM]
COc1ccc(/C=N/CC/N=C/c2ccc(OC)cc2)cc1	1855	2193	1687	1518	1687
C/C(=N/c1ccccc1/N=C(\C)c1ccccc1)c1ccccc1	1920	2080	1760	1600	1760
Nc1cccc2cccc(N)c12	3792	4108	3160	3476	4108
COc1ccc(/N=C(C)\C(C)=N\c2ccc(OC)cc2)cc1	2193	2361	1855	1518	2024
Nc1ccccc1N	6010	6473	5086	5548	6010
O=C(O)c1cn(C2CC2)c2cc(N3CCNCC3)c(F)cc2c1=O [CIPROFLOXACIN]	1.36	1.36	1.63	1.09	1.63
CCN1CCN(c2cc3c(cc2F)c(=O)c(C(=O)O)cn3C2CC2)CC1 [ENROFLOXACIN]	1.39	1.39	1.95	3.9	1.67
NCCN [ETHYLENEDIAMINE]	10815	10815	8319	9151	9983
COc1c(N2CCNC(C)C2)c(F)cc2c(=O)c(C(=O)O)cn(C3CC3)c12 (stereo not given) [GATIFLOXACIN]	1.01	2.93	5.06	4	2.93
C[C@H]1COc2c(N3CCN(C)CC3)c(F)cc3c(=O)c(C(=O)O)cn1c23.C[C@H]1COc2c(N3CCN(C)CC3)c(F)cc3c(=O)c(C(=O)O)cn1c23.O [LEVOFLOXACIN]	1.66	0.97	1.66	2.21	1.67
CCn1cc(C(=O)O)c(=O)c2cc(F)c(N3CCNCC3)cc21 [NORFLOXACIN]	3.76	2.82	2.5	2.51	4.07
CC1COc2c(N3CCN(C)CC3)c(F)cc3c(=O)c(C(=O)O)cn1c23 (stereo not given) [OFLOXACIN]	2.21	1.38	1.94	1.38	1.66
CCn1cc(C(=O)O)c(=O)c2cc(F)c(N3CCN(C)CC3)cc21 [PEFLOXACIN]	5.7	2.7	2.1	2.4	5.1
C[C@@H]1CN(c2c(F)c(N)c3c(=O)c(C(=O)O)cn(C4CC4)c3c2F)C[C@H](C)N1 [SPARFLOXACIN]	1.53	1.27	1.27	2.04	1.53
